Data set [1] deals with T1, Inhibitor of nuclear factor kappa-B kinase subunit alpha (Homo sapiens) (UniProt O15111).
T1 sequence (whole entry): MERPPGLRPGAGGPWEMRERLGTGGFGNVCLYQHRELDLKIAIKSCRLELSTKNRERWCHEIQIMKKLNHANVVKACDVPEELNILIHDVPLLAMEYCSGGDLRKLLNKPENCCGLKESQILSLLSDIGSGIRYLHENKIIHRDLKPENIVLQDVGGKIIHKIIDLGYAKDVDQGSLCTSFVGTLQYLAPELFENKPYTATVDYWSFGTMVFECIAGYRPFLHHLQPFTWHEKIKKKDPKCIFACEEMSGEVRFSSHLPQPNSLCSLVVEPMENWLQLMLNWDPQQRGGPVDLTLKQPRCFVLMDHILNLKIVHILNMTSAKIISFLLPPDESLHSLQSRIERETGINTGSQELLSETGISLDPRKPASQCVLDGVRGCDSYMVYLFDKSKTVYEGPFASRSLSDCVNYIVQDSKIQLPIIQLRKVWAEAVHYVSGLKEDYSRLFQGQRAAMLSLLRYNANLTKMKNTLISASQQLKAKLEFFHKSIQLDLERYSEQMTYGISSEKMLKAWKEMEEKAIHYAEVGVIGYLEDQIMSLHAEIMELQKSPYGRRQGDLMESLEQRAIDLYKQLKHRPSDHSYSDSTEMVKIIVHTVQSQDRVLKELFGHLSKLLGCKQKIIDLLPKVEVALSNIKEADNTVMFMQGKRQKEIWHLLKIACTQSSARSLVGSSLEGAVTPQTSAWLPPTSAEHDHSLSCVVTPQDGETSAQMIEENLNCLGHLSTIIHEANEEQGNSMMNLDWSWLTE
Briefly: Inhibition of IKK alpha nuclear translocation in human HEK-293T cells assessed as reduction in IKK alpha level in nucleus at 15 uM pretreated with compound for 1 hr followed by stimulation with IL-1 beta for 3 hrs by western blot analysis. The format is subcellular. A digest of the protocol:
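HEK 293T cells were pretreated with vehicle or test agent, then stimulated with IL-1β (or vehicle). Cells were lysed and nuclei separated, and the cytosolic and nuclear fractions were each probed for IKKα and IKKβ by Western blotting.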
(Immunoblotting shows a protein as a band on a membrane.)

Data set [2] in a line: Cytotoxicity against human Hs578Bst cells assessed as reduction in cell viability measured after 24 hrs by CellTiter-Glo luminescent assay. The format is cell-based. A digest of the protocol:
(§1)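 High-throughput viability screen of test agents across a panel of 22 cancerous and noncancerous human cell lines. Viability was read by CellTiter-Glo luminescence.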
On the technique in general: ATP-based viability assays read luminescence as a measure of living cells.

The nature of data set [3]: Selectivity index, ratio of IC50 for human Hs578Bst cells to EC50 for human SU-DHL-4 cells measured after 24 hrs by CellTiter-Glo luminescent assay. Particulars: Hs578Bst cells (IC50) versus SU-DHL-4 cells (EC50). The format is toxicity. A digest of the protocol:
as §1

Data set [4] relates to CA46. The experiment in a line: Cytotoxicity against human CA46 cells assessed as reduction in cell viability measured after 24 hrs by CellTiter-Glo luminescent assay. The format is functional, cell-based. The following applies: CA46, 24 h. A digest of the protocol: as §1
Data set [5] can be described thus: Inhibition of IKKalpha/IKKbeta in human HEK293T cells transfected with firefly luciferase gene assessed as inhibition of IL-1 beta-stimulated NF-kappaB signalling preincubated for 1 hr followed by IL-1 beta stimulation measured after 3 hrs by luciferase reporter gene assay. The format is cell-based. The following applies: HEK-293T. A general note: In a reporter assay the amount or activity of a reporter protein is the signal.

A short description of data set [6]: Cytotoxicity against human Hs888Lu cells assessed as reduction in cell viability measured after 24 hrs by CellTiter-Glo luminescent assay. It counts as cell-based. A digest of the protocol: as §1
For data set [7], the target named is T1, Inhibitor of nuclear factor kappa-B kinase subunit alpha (Homo sapiens). Briefly: Inhibition of IKKalpha in human HeLa cells assessed as reduction in IL-1 beta-stimulated IKK alpha nuclear translocation at 10 uM pretreated with compound for 4 hrs followed by stimulation with IL-1 beta for 1 hr by immunohistochemical staining/confocal microscopy. The format is cell-based. A digest of the protocol: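 HeLa cells were pretreated with DMSO or test agent for 4 h, then stimulated with IL-1β (or vehicle) for 1 h. NF-κB pathway members were immunostained with AF488-tagged antibodies, nuclei were counterstained with DAPI, and compartmental localization was imaged by confocal microscopy.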

Data set [8] has the same target. The experiment in a line: Inhibition of JRA-031 binding to IKKalpha in TNF-alpha-stimulated human HEK293T cells at 1 uM pretreated with compound for 1 hr followed by labeling with JRA-031 for 1 hr followed by stimulation with TNF-alpha for 1 hr by pull down based mass spectrometry. The format is cell-based. The following applies: HEK-293T.
The test system of data set [9] is SUD4. The experiment in a line: Cytotoxicity against human SU-DHL-4 cells assessed as reduction in cell viability measured after 24 hrs by CellTiter-Glo luminescent assay. The format is functional, cell-based. Particulars: SU-DHL-4, 24 h. A digest of the protocol: as §1
Data set [10] relates to HCC1599. The experiment in a line: Cytotoxicity against human HCC1599 cells assessed as reduction in cell viability measured after 24 hrs by CellTiter-Glo luminescent assay. The format is functional, cell-based. Particulars: HCC1599, 24 h. A digest of the protocol: as §1
The target of data set [11] is T2, Inhibitor of nuclear factor kappa-B kinase subunit beta (Homo sapiens) (UniProt O14920).
T2 sequence (whole entry): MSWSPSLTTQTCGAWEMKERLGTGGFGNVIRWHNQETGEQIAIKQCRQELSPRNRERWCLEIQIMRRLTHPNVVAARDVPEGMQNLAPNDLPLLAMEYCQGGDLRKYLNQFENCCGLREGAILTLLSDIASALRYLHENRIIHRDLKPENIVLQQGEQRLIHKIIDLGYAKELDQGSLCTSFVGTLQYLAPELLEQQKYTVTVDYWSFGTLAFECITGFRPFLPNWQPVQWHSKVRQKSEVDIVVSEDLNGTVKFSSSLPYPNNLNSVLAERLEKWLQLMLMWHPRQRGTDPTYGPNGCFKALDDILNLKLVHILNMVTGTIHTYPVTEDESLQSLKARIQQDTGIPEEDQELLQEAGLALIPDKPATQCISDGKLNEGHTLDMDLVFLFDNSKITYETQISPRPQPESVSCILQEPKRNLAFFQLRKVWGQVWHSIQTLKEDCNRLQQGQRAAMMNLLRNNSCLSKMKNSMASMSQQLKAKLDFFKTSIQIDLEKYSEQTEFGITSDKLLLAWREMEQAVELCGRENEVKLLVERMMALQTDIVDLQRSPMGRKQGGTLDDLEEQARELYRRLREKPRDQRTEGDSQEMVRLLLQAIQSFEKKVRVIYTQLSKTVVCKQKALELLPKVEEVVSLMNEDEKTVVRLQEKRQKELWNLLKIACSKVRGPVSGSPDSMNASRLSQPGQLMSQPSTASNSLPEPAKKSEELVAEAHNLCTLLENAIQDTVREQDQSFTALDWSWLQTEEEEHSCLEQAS
Briefly: Inhibition of JRA-031 binding to IKKbeta in TNF-alpha-stimulated human HEK293T cells at 1 uM pretreated with compound for 1 hr followed by labeling with JRA-031 for 1 hr followed by stimulation with TNF-alpha for 1 hr by pull down based mass spectrometry. It counts as cell-based. The following applies: HEK-293T.

Data set [12] is described as follows: Selectivity index, ratio of IC50 for human Hs888lu cells to EC50 for human HS578T cells measured after 24 hrs by CellTiter-Glo luminescent assay. A digest of the protocol: as §1
Data set [13] has as its system HEK-293T. The experiment in a line: Cytotoxicity against human HEK293T cells assessed as reduction in cell viability measured after 24 hrs by CellTiter-Glo luminescent assay. The format is cell-based. A digest of the protocol: as §1
Data set [14] in a line: Inhibition of IKKalpha/IKKbeta in human HEK293T cells transfected with firefly luciferase gene assessed as inhibition of TNF-alpha-stimulated NF-kappaB signalling preincubated for 1 hr followed by TNF alpha stimulation measured after 3 hrs by luciferase reporter gene assay. It counts as cell-based. Particulars: HEK-293T. A digest of the protocol:
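Commercial NF-κB-driven luciferase reporter assay in HEK 293T cells stimulated with TNFα. EC50 was derived from the luminescence readout.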

Structures are written as SMILES. pEC50, pIC50: −log10 of the molar value. Calls of active or inactive are those of the source. No cut-off for these calls is given here. Some results are limits rather than exact numbers.

In general, pIC50 refers to the IC50 on a negative log10 scale, so that one unit is a factor of ten. By pEC50 is commonly meant −log10 of the EC50, conventionally taken in molar units. In the case of `C=C1C[C@]23C[C@@]1(O)CC[C@H]2[C@@]12C=CC(=O)[C@@](C)(C(=O)O1)[C@H]2[C@@H]3C(=O)OC`, the inhibition result in data set [1], in data set [7], in data set [8] and in data set [11] was “Active” in each case. The negative logarithm of the IC50 (pIC50) was under 5.00 in data set [2], 5.22 in [5], under 5.00 in data set [6] and under 5.00 in [13]. For the same compound, the selectivity ratio at 24 h in data set [3] stood at 500. Also, the pEC50 in data set [4] was over 7.40; in data set [9] it was over 7.40; in data set [10], 6.82; in data set [14] it was 5.59. In data set [12], the Ratio IC50/EC50 is over 500.
